Fewer inactive variants are shown than the library holds.
B1: tRNA (parent)
chain: GUUCCGUUGGCGUAAUGGUAACGCGUCUCCCUCCUAAGGAGAAGACUGCGGGUUCGAGUCCCGUACGGAACG

Variants of: B1
Assay: yeast fitness relative to wild type (ratio to wild type); higher = fitter; tRNA-Arg(CCU), competitive growth, 37 C, YPD
Method in brief: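 Start and end populations of a pooled competition were compared by 100-nucleotide paired-end sequencing of gene amplicons. The Saccharomyces cerevisiae strains carried tRNA-Arg(CCU) gene variants at the native genomic locus, synthesised with a 3% per-site mutation rate at 69 sites, and competed in YPD at 37°C for 24 hours in six parallel replicates. Darwinian fitness relative to wild type was based on the change in genotype frequencies. Genotypes required ≥ 100 starting reads, and estimates < 0.5 were set to 0.5.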

Compared with A36G G39A, A36G G39A U47A G68C is lower in yeast fitness: 0.954 for the first, ≤ 0.5 for the second.

First: A36G G39C
Second: A36G G41A A43G C60U A70C
The yeast fitness of the first is higher: 0.787 for the first, ≤ 0.5 for the second.

First: A36G G41A C60G A65G
Second: A36G G41C
The yeast fitness of the first is lower: ≤ 0.5 for the first, 0.955 for the second.

First: A36G G41C C60G
Second: A36G G44A C46U
The yeast fitness of the first is lower: 0.682 for the first, 0.992 for the second.

Compared with A36G G44C, A36G G44U is lower in yeast fitness: 0.981 for the first, 0.711 for the second.

Going from A36G G48A C49G to A36G G48A C49G U59A, the yeast fitness falls from 0.63 to ≤ 0.5.

Going from A36G G48A U53G to A36G G48C, the yeast fitness rises from ≤ 0.5 to 0.905.

Going from A36G G50C to A36G G50C U64C, the yeast fitness rises from 0.723 to 1.18.

Going from A36G G52A to A36G G52A C62G, the yeast fitness falls from 0.744 to ≤ 0.5.

Compared with A36G G52C, A36G G56A is higher in yeast fitness: 0.674 for the first, 1.01 for the second.

First: A36G G56C
Second: A36G G58A
The yeast fitness of the first is lower: 0.686 for the first, 0.898 for the second.

First: A36G G58C
Second: A36G G63A
The yeast fitness of the first is lower: 0.943 for the first, 0.944 for the second.

Going from A36G G63A A69U to A36G G63C, the yeast fitness rises from 0.688 to 0.724.

Going from A36G G67A to A36G G67U, the yeast fitness rises from 0.864 to 0.901.

Compared with A36G G68A, A36G G68C A69U is lower in yeast fitness: 0.905 for the first, 0.547 for the second.

Compared with A36G U47A A69C, A36G U53A C62A is lower in yeast fitness: 0.68 for the first, ≤ 0.5 for the second.

Going from A36G U54A C62U to A36G U54C, the yeast fitness rises from ≤ 0.5 to 0.906.

First: A36G U54G
Second: A36G U59A A65C A70C
The yeast fitness of the first is higher: 0.66 for the first, ≤ 0.5 for the second.

First: A36G U59C
Second: A36G U59C A69U
The yeast fitness of the first is higher: 1.18 for the first, 0.783 for the second.

Going from A36G U64A to A36G U64A G67C, the yeast fitness falls from 0.796 to ≤ 0.5.

First: A36U
Second: A36U A37C A70G
The yeast fitness of the first is higher: 0.714 for the first, ≤ 0.5 for the second.

Going from A36U A37G A40C to A36U A37G A40C C66U, the yeast fitness rises from ≤ 0.5 to 0.636.

A36U A37U A45U A65G and A36U A37U C55A G63C cannot be ordered by yeast fitness: ≤ 0.5 for the first, ≤ 0.5 for the second.

A36U A40C A45U C62G G63A and A36U A40C C62U A65C cannot be ordered by yeast fitness: ≤ 0.5 for the first, ≤ 0.5 for the second.

A36U A40U A57G and A36U A40U A65C C66U cannot be ordered by yeast fitness: ≤ 0.5 for the first, ≤ 0.5 for the second.

First: A36U A40U G44C C60U
Second: A36U A42C
The yeast fitness of the first is lower: ≤ 0.5 for the first, 0.595 for the second.

Going from A36U A42U C49U to A36U A42U C49U A69C, the yeast fitness falls from 0.576 to ≤ 0.5.

First: A36U A43C
Second: A36U A43G
The yeast fitness of the first is lower: 0.569 for the first, 0.745 for the second.

Going from A36U A43G C46A G48C A70C to A36U A45C, the yeast fitness rises from ≤ 0.5 to 0.6.

First: A36U A45C C49G G67A
Second: A36U A45C C49U
The yeast fitness of the first is higher: 0.548 for the first, ≤ 0.5 for the second.

A36U A45G C49A C66U A70G and A36U A45G C66U A70G cannot be ordered by yeast fitness: ≤ 0.5 for the first, ≤ 0.5 for the second.

First: A36U A45U
Second: A36U A45U A57U
The yeast fitness of the first is higher: 0.728 for the first, ≤ 0.5 for the second.

Compared with A36U A45U C46U U53C, A36U A45U C66U is higher in yeast fitness: ≤ 0.5 for the first, 0.535 for the second.

Going from A36U A45U G52C to A36U A57G G63C, the yeast fitness rises from ≤ 0.5 to 0.563.

Compared with A36U A69C, A36U A69G is lower in yeast fitness: 0.629 for the first, 0.617 for the second.

Going from A36U A70C to A36U A70G, the yeast fitness falls from 0.799 to 0.607.

Compared with A36U C46A C66A, A36U C46G is higher in yeast fitness: ≤ 0.5 for the first, 0.655 for the second.

First: A36U C46G C62A A69C
Second: A36U C46G U54C C62A A69C
The yeast fitness of the first is higher: 0.562 for the first, ≤ 0.5 for the second.

Compared with A36U C46U G51A U64C, A36U C49A A69U is lower in yeast fitness: 0.597 for the first, 0.565 for the second.

Going from A36U C49A G52A to A36U C49G, the yeast fitness rises from ≤ 0.5 to 0.607.

A36U C49G A69U and A36U C49G G52C cannot be ordered by yeast fitness: ≤ 0.5 for the first, ≤ 0.5 for the second.

Compared with A36U C49G U54A A57C G68A, A36U C49U is higher in yeast fitness: ≤ 0.5 for the first, 0.585 for the second.

A36U C49U U54C and A36U C55G cannot be ordered by yeast fitness: ≤ 0.5 for the first, ≤ 0.5 for the second.

A36U C55U A65C and A36U C60A A70U cannot be ordered by yeast fitness: ≤ 0.5 for the first, ≤ 0.5 for the second.

Going from A36U C61G to A36U C61U A65U, the yeast fitness falls from 0.698 to ≤ 0.5.

Going from A36U C62G to A36U C62G G63A, the yeast fitness falls from 0.623 to 0.569.

A36U C66A and A36U G38A A40G cannot be ordered by yeast fitness: ≤ 0.5 for the first, ≤ 0.5 for the second.

First: A36U G38A C49G C60G A70G
Second: A36U G39A A42C G50U G63A
The yeast fitness of the first is higher: 0.592 for the first, 0.535 for the second.

A36U G39A A45G and A36U G39C A57U cannot be ordered by yeast fitness: ≤ 0.5 for the first, ≤ 0.5 for the second.

Compared with A36U G39C C61U, A36U G41A C49G is higher in yeast fitness: ≤ 0.5 for the first, 0.601 for the second.

A36U G41C A45U C49U C60U and A36U G44A A70G cannot be ordered by yeast fitness: ≤ 0.5 for the first, ≤ 0.5 for the second.

A36U G48A C49A and A36U G48A C49A G68A cannot be ordered by yeast fitness: ≤ 0.5 for the first, ≤ 0.5 for the second.

A36U G48C C55G and A36U G50A A69U cannot be ordered by yeast fitness: ≤ 0.5 for the first, ≤ 0.5 for the second.

Compared with A36U G50A U59G, A36U G50C is higher in yeast fitness: ≤ 0.5 for the first, 0.587 for the second.

First: A36U G50U A57U
Second: A36U G51A
The yeast fitness of the first is higher: 0.616 for the first, 0.61 for the second.

Going from A36U G51A G58C U59A to A36U G51C, the yeast fitness rises from ≤ 0.5 to 0.612.

A36U G51C U53C and A36U G52A C60A cannot be ordered by yeast fitness: ≤ 0.5 for the first, ≤ 0.5 for the second.

First: A36U G52A C60G
Second: A36U G52A G63C
The yeast fitness of the first is lower: ≤ 0.5 for the first, 0.558 for the second.

A36U G56A A69U and A36U G56A C66U cannot be ordered by yeast fitness: ≤ 0.5 for the first, ≤ 0.5 for the second.

Going from A36U G56C A69U to A36U G63C, the yeast fitness falls from 0.669 to ≤ 0.5.

Going from A36U G67A to A36U G67C, the yeast fitness falls from 0.63 to 0.602.

First: A36U U47A
Second: A36U U47C G52C
The yeast fitness of the first is higher: 0.697 for the first, ≤ 0.5 for the second.

A36U U47G C61A A70U and A36U U53G A69U cannot be ordered by yeast fitness: ≤ 0.5 for the first, ≤ 0.5 for the second.

Compared with A36U U54C, A36U U59C C62G is lower in yeast fitness: 0.559 for the first, ≤ 0.5 for the second.

First: A36U U59G A65U
Second: A36U U64C
The yeast fitness of the first is lower: ≤ 0.5 for the first, 0.581 for the second.

First: A37C
Second: A37C A40G
The yeast fitness of the first is higher: 0.913 for the first, 0.716 for the second.

A37C A40G G52C U59C A65U C66U and A37C A40U G52C A69G cannot be ordered by yeast fitness: ≤ 0.5 for the first, ≤ 0.5 for the second.

Compared with A37C A42C, A37C A42C C46A is higher in yeast fitness: 0.922 for the first, 0.948 for the second.

Compared with A37C A42U C49A A65U, A37C A43C is higher in yeast fitness: 0.609 for the first, 0.931 for the second.

Compared with A37C A43C A65U, A37C A43G is higher in yeast fitness: 0.537 for the first, 0.988 for the second.

First: A37C A43U
Second: A37C A43U A65U
The yeast fitness of the first is higher: 0.992 for the first, 0.651 for the second.

First: A37C A43U U47C A69U
Second: A37C A45G
The yeast fitness of the first is lower: 0.688 for the first, 0.818 for the second.

First: A37C A45G C49G
Second: A37C A45U G51C
The yeast fitness of the first is higher: 0.578 for the first, ≤ 0.5 for the second.

Compared with A37C A57U, A37C A65C is higher in yeast fitness: 0.633 for the first, 0.797 for the second.

Compared with A37C A65G G68U, A37C C46G C62G is lower in yeast fitness: 0.801 for the first, 0.654 for the second.

First: A37C C46G G51A G52A
Second: A37C C46U
The yeast fitness of the first is lower: ≤ 0.5 for the first, 0.946 for the second.

First: A37C C46U A65C G67C
Second: A37C C46U A69C
The yeast fitness of the first is lower: ≤ 0.5 for the first, 0.682 for the second.

Compared with A37C C49G, A37C C49G A57C A70G is lower in yeast fitness: 0.729 for the first, 0.516 for the second.

A37C C49G A65C and A37C C49U C55U G63A G67C cannot be ordered by yeast fitness: ≤ 0.5 for the first, ≤ 0.5 for the second.

A37C C49U C60G and A37C C49U G51A cannot be ordered by yeast fitness: ≤ 0.5 for the first, ≤ 0.5 for the second.

Compared with A37C C49U U54G, A37C C55A is higher in yeast fitness: ≤ 0.5 for the first, 0.599 for the second.

First: A37C C55G G56A A69C
Second: A37C C55G G68C
The yeast fitness of the first is lower: ≤ 0.5 for the first, 0.556 for the second.

First: A37C C55U
Second: A37C C55U G63A G67C
The yeast fitness of the first is higher: 0.769 for the first, 0.617 for the second.

Work on A37C C60A A70G yielded a yeast fitness of 0.592.

— the RNAGym collection of RNA variant scans (doi:10.1126/science.aae0568)
